# Measured values taken from ChEMBL document CHEMBL1153389, “Identification of novel antibacterial peptides by chemoinformatics and machine learning” (2009).
# System: Pseudomonas aeruginosa
# Experiment: Antimicrobial activity against Pseudomonas aeruginosa H1001 expressing luciferase gene assessed as ratio antimicrobial IC50 for drug to Bac2A peptide by luminescence assay
# Type: functional
# Summary of the method: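 Peptides are made by SPOT synthesis on cellulose, cleaved, and the spots placed in plate wells. Overnight P. aeruginosa H1001 (fliC::luxCDABE) is diluted 1:500 in 100 mM Tris-HCl pH 7.3 with 20 mM glucose and added to the wells. After 30 min, serial dilutions (8 rows) are made. Luminescence is read at 4 h. IC50 is taken from a sigmoid fit and expressed relative to Bac2A run in the same series.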
row,Molecule,Ratio IC50
1,H-RWWLKIRKW-OH,0.18
2,H-FVWQKGTNR-OH,11.3
3,H-WRWYWWKKR-OH,0.22
4,H-GRQISWGRT-OH,8.04
5,H-RVRWWKKRW-OH,0.27
6,H-RVWRNGYSR-OH,10.24
7,H-SKNVRTWRQ-OH,7.06
8,H-GKRVWGRGR-OH,8.2
9,H-RGRTSNWKM-OH,7.07
10,H-RWYRKRWSW-OH,0.7
11,H-RWWRKWWIR-OH,0.24
12,H-KIRRKVRWG-OH,10.55
13,H-GWKILRKRK-OH,2.74
14,H-RKWRWRWLK-OH,0.31
15,H-RKRTKVTWI-OH,5.11
16,N=C(N)NCCC[C@H](NC(=O)[C@H](CCCCN)NC(=O)[C@H](CCCNC(=N)N)NC(=O)[C@@H](N)CCCNC(=N)N)C(=O)N[C@@H](Cc1c[nH]c2ccccc12)C(=O)N[C@@H](Cc1c[nH]c2ccccc12)C(=O)N[C@@H](Cc1c[nH]c2ccccc12)C(=O)N[C@@H](Cc1c[nH]c2ccccc12)C(=O)N[C@@H](Cc1c[nH]c2ccccc12)C(=O)O,0.43
17,H-RLKKVRWWW-OH,0.34
18,H-AFRGSRHRM-OH [AFRGSRHRM],11.36
19,H-RWLVLRKRW-OH,0.53
20,H-RWRWWIKII-OH,0.46
21,H-ARGKSIKNR-OH,8.35
22,H-IVVRVWVVR-OH,3.5
23,H-RWILWWWRI-OH,25
24,H-RWRRWKWWW-OH,0.4
25,H-GWNTMGRRW-OH,6.32
26,H-ATRKGYSKF-OH,25

row,Molecule,Ratio IC50
1,H-INRKRRLRW-OH,4.25
2,H-RRRWWWIIV-OH,0.85
3,H-RWWRWRKWW-OH,0.28
4,H-RRRKWWIWG-OH,0.57
5,H-ARGRWINGR-OH,7.24
6,H-GRMRLWNGR-OH,7.91
7,H-KRWRWWRWW-OH,0.28
8,H-VSGNWRGSR-OH,8.54
9,H-IRWWKRWWR-OH,0.21
10,H-GKFYKVWVR-OH,1.21
11,H-NRRNGQMRR-OH,8.41
12,H-IWKRWRKRL-OH,0.33
13,H-IRRRKKRIK-OH,6.42
14,H-IRQWWRRWW-OH,0.5
15,H-WRFKVLRQR-OH,7.08
16,H-WVRFVYRYW-OH,2.15
17,H-RWRIKFKRW-OH,0.26
18,H-NKTGYRWRN-OH,8.33
19,N=C(N)NCCC[C@H](NC(=O)[C@H](CCCNC(=N)N)NC(=O)[C@@H](N)CCCNC(=N)N)C(=O)N[C@@H](Cc1c[nH]c2ccccc12)C(=O)N[C@@H](Cc1c[nH]c2ccccc12)C(=O)N[C@@H](Cc1c[nH]c2ccccc12)C(=O)N[C@@H](Cc1c[nH]c2ccccc12)C(=O)N[C@@H](Cc1c[nH]c2ccccc12)C(=O)N[C@@H](Cc1c[nH]c2ccccc12)C(=O)O,1.82
20,H-GWGGKRRNF-OH,7.38
21,H-LVFRKYWKR-OH,0.99
22,H-KWRRWKRWW-OH,0.15
23,H-IRMWVKRWR-OH,0.61
24,H-RGKYIRWRK-OH,3.83
25,H-IKWWWRMRI-OH,0.39
26,H-WKRWKWWKR-OH,0.25

row,Molecule,Ratio IC50
1,H-RVKTWRVRT-OH,5.66
2,H-SFNWKRSGK-OH,25
3,H-WGGHKRRGW-OH,6.19
4,H-LRWRWWKIK-OH,0.26
5,H-HYKFQRWIK-OH,2.79
6,H-IKRWWWRRW-OH,0.22
7,H-GRRVMNQKR-OH,9.83
8,H-KRWWWWRFR-OH,0.24
9,H-AGGMRKRTR-OH,25
10,H-KRWWWVWKR-OH,0.36
11,H-RSGKKRWRR-OH,6.5
12,H-KWWLVWKRK-OH,0.23
13,H-RWRWKRWWW-OH,0.25
14,H-RRWWHLWRK-OH,0.38
15,H-KKRWVWVIR-OH,0.35
16,H-RWKIFIRWW-OH,1.82
17,H-RKWWRWWRW-OH,0.31
18,H-KFRKRVWWW-OH,0.3
19,H-RWRIKRWWW-OH,0.12
20,H-WGRTRWSSR-OH,9.64
21,H-IRKWRRWWK-OH,0.41
22,H-RVFVKIRMK-OH,0.72
23,H-RRKWWWRWW-OH,0.27
24,H-GRIGGKNVR-OH,9.12
25,H-GSRRSVWVF-OH,2.3
26,H-KKSKQLWKR-OH,3.23

row,Molecule,Ratio IC50
1,H-KRWWWWWKR-OH,0.22
2,H-IKRWWRWWR-OH,0.23
3,H-KIWWWWRRR-OH,0.21
4,H-IRRRWWWIV-OH,0.23
5,H-GRRWGMGVR-OH,7.75
6,H-RKWMGRFLM-OH,4.38
7,H-KRWWKWWRR-OH,0.13
8,H-RKIWWWRIR-OH,0.59
9,H-WRWWKWWRR-OH,0.23
10,H-KRKLIRWWW-OH,0.23
11,H-RRMGNGGFR-OH,8.71
12,H-RRMKKLRRK-OH,4.22
13,H-FVVMKRIVW-OH,5.38
14,H-WGRGGWTNR-OH,25
15,H-YQRLFVRIR-OH,25
16,H-RWRWWKRWY-OH,0.2
17,H-IRRIVRRKI-OH,11.15
18,H-RWKMWWRWV-OH,0.24
19,H-KRWWRKWWR-OH,0.15
20,H-AWKIKKGRI-OH,3.59
21,H-RRRKWWIWW-OH,0.18
22,H-IRRRKWWWW-OH,0.21
23,H-VLVKKRRRR-OH,12.48
24,H-IKRVKRRKR-OH,2.93
25,H-KRRRIWWWK-OH,0.4
26,H-RWMVSKIWY-OH,25

row,Molecule,Ratio IC50
1,H-ASKRVGVRN-OH,8.17
2,H-KWWRWWRKW-OH,0.2
3,H-KNRGRWFSH-OH,9.79
4,H-KRWWIRWWR-OH,0.21
5,H-RRRKTWYWW-OH,0.32
6,H-WSQNVRTRI-OH,5.71
7,H-RKVRWKIRV-OH,0.32
8,H-GRTMNGRW-OH,6.93
9,H-WGKRRGWNT-OH,7.91
10,H-AMLGGRQWR-OH,6.75
11,H-IRKKRRRWT-OH,6.59
12,H-RRIRRVRWG-OH,8.22
13,H-KRKIWWWIR-OH,0.28
14,H-RRIWRWWWW-OH,0.68
15,H-TRKVWWWRW-OH,0.76
16,H-QRNKGLRHH-OH,8.76
17,H-RRWFVKWWY-OH,0.52
18,H-RWIGVIIKY-OH,2.24
19,H-WRWWWKKWR-OH,0.19
20,H-WVKVWKYTW-OH,5.64
21,H-KRWWKWIRW-OH,0.04
22,H-RRWWMRWWV-OH,0.33
23,H-WRWRWWKRW-OH,0.28
24,H-ANRWGRGIR-OH,10.8
25,H-KKRWLWWWR-OH,0.3
26,H-GVRSWSQRT-OH,8.5

row,Molecule,Ratio IC50
1,H-RRVQRGKWW-OH,6.3
2,H-RVWFKRRWW-OH,0.26
3,H-IRGRIIFWV-OH,0.44
4,H-RWWIRKWWR-OH,0.21
5,H-RIKRWWWWR-OH,0.31
6,H-WHGGQKWRK-OH,8.5
7,H-VRIVRVRIR-OH,2.22
8,H-GVRVQRNSK-OH,25
9,H-WIRKRSRIF-OH,3.39
10,H-GMRRWRGKN-OH,6.05
11,H-GGIRRLRWY-OH,1.16
12,H-TRGWSLGTR-OH,12.15
13,H-ATWIWVFRR-OH,4.88
14,H-KRFWIWFWR-OH,3.04
15,H-ILRVISKRR-OH,25
16,H-SWYRTRKRV-OH,6.66
17,H-RQNGVWRVF-OH,8.26
18,H-RNKFGGNWR-OH,25
19,H-HGVWGNRKR-OH,7.95
20,H-FMWVYRYKK-OH,1.51
21,H-VKRYYWRWR-OH,1.23
22,H-RWRGIVHIR-OH,4.93
23,H-WHYRSQVGR-OH,6.65
24,H-KNNRRWQGR-OH,6.45
25,H-IWKRWWRRW-OH,0.24
26,H-RWRRKWWWW-OH,0.39

row,Molecule,Ratio IC50
1,H-WHGVRWWKW-OH,2.5
2,H-GRNGWYRIN-OH,10.74
3,H-GGRGTRWHG-OH,8.6
4,H-RWFRWWKRW-OH,0.26
5,H-WRNRKVVWR-OH,6.79
6,H-KRWWIWRIR-OH,0.35
7,H-SSGVRWSWR-OH,8.16
8,H-KRWVWYRYW-OH,0.54
9,H-MINRVRLRW-OH,2.77
10,H-RKRWLWRWW-OH,0.25
11,H-RRFKKWYWY-OH,0.26
12,H-KRWLTWRFR-OH,0.54
13,H-LRFILWWKR-OH,0.88
14,H-KWWKIWWKR-OH,0.2
15,H-KFWWWNYLK-OH,1.81
16,H-WKRWRWIRW-OH,0.28
17,H-RHWKTWWKR-OH,0.95
18,H-RIKVIWWWR-OH,0.51
19,H-GIKWRSRRW-OH,1.06
20,H-RGRRQIGKF-OH,8.51
21,H-WRRWWKWWR-OH,0.23
22,H-RLVHWIRRV-OH,2.62
23,H-RIWYWYKRW-OH,0.36
24,H-NQKWSGRRR-OH,7.97
